In data set [1] the test system is Mustela putorius furo. Briefly: Toxicity in ferret assessed as emesis at 30 ug/kg, it administered as dry powder co-mixtured with lactose after 1 hr post dose. The conditions noted are these: in vivo, inhaled_or_intranasal, 0.03 mg/kg.
Data set [2] has as its system Lung. Briefly: Drug level in Sprague-Dawley rat lung at 1000 ug/kg, it administered as dry powder measured up to 6 hrs post dose. The conditions noted are these: in vivo, inhaled_or_intranasal, 1 mg/kg. It is filed as ADME, tissue-based. The method in brief:
(§1)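 Dry powder (5% w/w with lactose) was given intratracheally to rats. Compound was recovered from lung biopsies at times over a 24 h period and expressed as percentage of the total administered dose.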

Data set [3] concerns Lung. Briefly: Drug level in Sprague-Dawley rat lung at 1000 ug/kg, it administered as dry powder measured over 24 hrs post dose. It is filed as ADME, tissue-based. The conditions noted are these: in vivo, inhaled_or_intranasal, 1 mg/kg. The method in brief: as §1
Data set [4] relates to Rattus norvegicus. Briefly: Antiinflammatory activity in Sprague-Dawley rat LPS-induced neutrophilia model assessed as inhibition of LPS-induced increase in netrophils in bronchoalveolar lavage at 100 to 3000 ug/kg, it administered as single dose via dry powder insufflator dosed 1 to 18 hrs prior to nebulized LPS challenge measured after 4 hrs by flow cytometric analysis. It is filed as functional. The method in brief: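 Male Sprague-Dawley rats (230−280 g, fasted) were anaesthetized with isoflurane. Micronized compound co-mixed with lactose (5 mg of mix) was insufflated intratracheally through a cannula with 5 mL air. One or 18 h later, LPS solution (30 mL) was nebulized into a chamber over 40 min. After 4 h, BAL was done with 2 × 2 mL PBS and neutrophils were counted by flow cytometry. Controls were lactose alone and fluticasone (10% in lactose).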
Background: In flow cytometry, cells or beads pass a laser one at a time.

The subject of data set [5] is Rattus norvegicus. Briefly: Pro-inflammatory activity in Sprague-Dawley rat assessed as increase in neutrophils in bronchoalveolar lavage at 1000 ug/kg, it administered as single dose via dry powder insufflator after 18 hrs post dose by flow cytometric analysis relative to basal level. It counts as ADME. The conditions noted are these: in vivo, inhaled_or_intranasal, 1 mg/kg.

Data set [6] relates to Lung. Briefly: Drug level in Sprague-Dawley rat lung at 1000 ug/kg, it administered as dry powder measured at 6 hrs post dose. It counts as ADME, tissue-based. The note with it: in vivo, inhaled_or_intranasal, 1 mg/kg. The method in brief: as §1
Data set [7] can be described thus: AUC in Sprague-Dawley rat at 500 ug/kg, iv. The conditions noted are these: in vivo, 0.5 mg/kg. It counts as ADME.
Data set [8] concerns Rattus norvegicus. Briefly: Antiinflammatory activity in Sprague-Dawley rat LPS-induced neutrophilia model assessed as inhibition of LPS-induced increase in netrophils in bronchoalveolar lavage at 1000 ug/kg, it administered single dose as microspray dosed 1 hr prior to nebulized LPS challenge measured after 4 hrs by flow cytometric analysis. It counts as functional. The method in brief:
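Compound was suspended in PBS with 0.2% Tween 80, homogenized, and lower doses were made by 1:10 dilution. Rats (male Sprague-Dawley, 230−280 g, fasted, isoflurane) received 0.2 mL intratracheally by microsprayer, about 1 cm above the carina. Nebulized LPS challenge (30 mL over 40 min) followed 1 h later. BAL neutrophils were counted by flow cytometry 4 h after challenge.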

Data set [9] in a line: Half life in Sprague-Dawley rat at 500 ug/kg, iv. It is filed as ADME. The conditions noted are these: in vivo, 0.5 mg/kg.
A short description of data set [10]: Clearance in Sprague-Dawley rat at 500 ug/kg, iv. It is filed as ADME. The conditions noted are these: in vivo, 0.5 mg/kg.
Data set [11] in a line: Inhibition of PDE4 in human whole blood PBMC assessed as reduction in LPS-induced TNFalpha production after 24 hrs by ELISA. The method in brief:
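Heparinized whole blood from healthy donors was preincubated with LPS (1 μg/mL final) at 37 °C for 10 min. It was then added to compounds in DMSO and incubated 24 h at 37 °C with agitation, then centrifuged. Serum TNF-α was measured by sandwich ELISA with TMB read-out at 450 nm. Experiments were done 2−3 times and duplicates were averaged.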

Data set [12] has as its system Rattus norvegicus. Briefly: Pro-inflammatory activity in Sprague-Dawley rat assessed as increase in neutrophils in bronchoalveolar lavage at 3000 ug/kg, it administered as single dose via dry powder insufflator after 18 hrs post dose by flow cytometric analysis relative to basal level. The conditions noted are these: in vivo, inhaled_or_intranasal, 3 mg/kg. It counts as ADME. The method in brief:
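Fasted male Sprague-Dawley rats (230−280 g) under isoflurane received 5 mg […] co-mixed with lactose, delivered intratracheally by DP-4 insufflator with 5 mL air. 18 h later, LPS (1:100 dilution of 10 mg/mL in PBS; 30 mL) was nebulized in chambers over 40 min. BAL was taken 4 h later and neutrophils were counted by flow cytometry. Lactose-only control.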

A short description of data set [13]: Plasma concentration in Sprague-Dawley rat at 1000 ug/kg, it measured up to 1 hr post dose. It is filed as ADME, cell-free. The note with it: inhaled or intranasal, 1 mg/kg.
Data set [14] is described as follows: Thermodynamic solubility of the compound at 37 degC.
The target in data set [15] is 3',5'-cyclic-AMP phosphodiesterase 4B (Homo sapiens, UniProt Q07343). Briefly: Inhibition of recombinant human PDE4B1 using [3H]-cAMP as substrate […] measured after 60 mins by scintillation proximity assay. The method in brief:
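Compounds ranged from 10 μM to 10 pM. The reaction was started with PDE4 enzyme and run 60 min at room temperature with agitation (about 10−20% conversion), then stopped with SPA beads. [3H]-AMP was counted by scintillation.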
For orientation: SPA uses beads or plates that emit light when radiolabelled molecules are held near them.

Data set [16] in a line: Volume of distribution at steady state in Sprague-Dawley rat at 500 ug/kg, iv. It counts as ADME. The note with it: in vivo, 0.5 mg/kg, read-out: Vdss.
Data set [17] is described as follows: Apparent permeability of the compound by PAMPA assay. It counts as physicochemical. Background: PAMPA measures passive passage across an artificial lipid membrane.
Data set [18] is described as follows: Cmax in Sprague-Dawley rat at 500 ug/kg, iv. The conditions noted are these: in vivo, 0.5 mg/kg. Details: dose 500 ug/kg, route intravenous. It counts as ADME.
Data set [19] deals with Mustela putorius furo. Briefly: Toxicity in it dosed ferret assessed as emesis administered as dry powder co-mixtured with lactose after 1 hr post dose. It counts as organism-based. The note with it: in vivo, inhaled_or_intranasal.
Data set [20] relates to Lung. Briefly: Drug level in Sprague-Dawley rat lung at 1000 ug/kg, it administered as dry powder measured up to 18 hrs post dose. It counts as ADME, tissue-based. The note with it: in vivo, inhaled_or_intranasal, 1 mg/kg. The method in brief: as §1

Values after ≈ are worked out from the molar mass of the structure shown.

Sequence of 3',5'-cyclic-AMP phosphodiesterase 4B (Q07343 whole entry): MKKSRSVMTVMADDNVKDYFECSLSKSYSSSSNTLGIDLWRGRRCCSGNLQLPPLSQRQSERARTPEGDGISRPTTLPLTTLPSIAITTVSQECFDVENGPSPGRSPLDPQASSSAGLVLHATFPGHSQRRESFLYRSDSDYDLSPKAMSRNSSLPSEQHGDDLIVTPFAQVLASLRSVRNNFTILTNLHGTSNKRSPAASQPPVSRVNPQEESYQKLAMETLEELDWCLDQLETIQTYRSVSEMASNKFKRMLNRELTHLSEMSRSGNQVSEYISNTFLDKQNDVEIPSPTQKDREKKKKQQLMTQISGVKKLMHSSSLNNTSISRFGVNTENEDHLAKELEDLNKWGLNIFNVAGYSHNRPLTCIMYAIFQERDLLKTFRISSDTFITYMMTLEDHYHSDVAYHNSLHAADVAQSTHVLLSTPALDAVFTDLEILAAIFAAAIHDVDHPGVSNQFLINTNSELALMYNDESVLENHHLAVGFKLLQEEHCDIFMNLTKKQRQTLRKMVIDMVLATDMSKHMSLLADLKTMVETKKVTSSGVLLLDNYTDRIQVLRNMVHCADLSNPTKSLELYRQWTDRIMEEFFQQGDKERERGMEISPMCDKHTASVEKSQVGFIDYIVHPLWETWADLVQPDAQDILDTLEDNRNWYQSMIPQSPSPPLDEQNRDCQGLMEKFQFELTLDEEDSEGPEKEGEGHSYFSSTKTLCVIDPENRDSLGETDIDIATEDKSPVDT

Usually AUC stands for the area under the concentration-time curve, a measure of exposure. Lower therefore signals less exposure. As a reminder, the inhibition in vivo is the share of the control response that was lost under treatment. By half-life is commonly meant how long it takes for the measured level to halve. Low readings indicate fast loss, high ones slow loss. In general, clearance refers to a measure of how efficiently the substance is removed, as volume per time. The term IC50 denotes the concentration at which inhibition is half-maximal. One may read the thermodynamic solubility as the concentration in solution at equilibrium with solid. For orientation: Papp means the rate of passage across a membrane or cell layer, normalised by area and donor concentration. A word on the Cmax: it is the highest concentration seen after dosing. With `O=C(NC1CC1)c1cccc(-c2cccc(-c3cc(Nc4cccc5ncccc45)c4c(n3)CCNC4=O)c2)c1`, the results for the Activity result in the data set with Mustela putorius furo [1] and with Mustela putorius furo [19] were “Non-Toxic” and “Dose-dependent effect”, respectively. Besides, the Drug uptake was 36% with Lung [2], 15% in the data set with Lung [3], 20% with Lung [6] and 18% in the data set with Lung [20]. The Imax with Rattus norvegicus [4] was found to be 35%. Also, the “fold change (FC)” value is on record as 0.7 in the data set on Rattus norvegicus [5] and 1.3 in the data set on Rattus norvegicus [12]. Moreover, the AUC in data set [7] was 108 ng·h/mL. For the same compound, the inhibition in vivo at 1 mg/kg in the data set with Rattus norvegicus [8] turned out to be 58%. The half-life in [9] is 54 min. The compound also showed a clearance in data set [10] of 79 mL/min/kg. In addition, the IC50 in data set [11] was determined as 0.12 nM; in data set [15] it was 0.17 nM. This compound also showed a concentration at 1 h in [13] of less than 5 ng/mL. The solubility (thermodynamic) in data set [14] amounted to 4 µg/mL (≈ 7.61 µM). Further, the Vd in data set [16] was 3.9 L/kg. For the same compound, in [17], the Papp was found to be 0.15 ×10⁻⁶ cm/s. In [18], this compound displayed a Cmax of 118 ng/mL.

The values above are taken from ChEMBL document CHEMBL4033796, “4-Amino-7,8-dihydro-1,6-naphthyridin-5(6 H)-ones as Inhaled Phosphodiesterase Type 4 (PDE4) Inhibitors: Structural Biology and Structure-Activity Relationships” (J Med Chem, 2018).
